Laboratory results reported in ChEMBL document CHEMBL1240449, “Tricyclononene carboxamide derivatives as novel anti-HIV-1 agents” (Eur J Med Chem, 2010).

Tests used:
[1] = Cytotoxicity against human CEMx174 5.25M7 cells after 4 days by XTT assay; assay type: cell-based
In short: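 Graded compound concentrations added to an equal volume of CEMx174 5.25M7 cells (5 × 10⁵/mL) and incubated 4 days at 37 °C. XTT (1 mg/mL) containing 0.02 mM PMS was added and absorbance read at 450 nm after 4 h. CC50 by CalcuSyn.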

[2] = system: Human immunodeficiency virus 1; assay: Antiviral activity against R5 tropic HIV1 BaL infected in human CEMx174 5.25M7 cells after 3 days by luciferase assay; assay type: functional, organism-based; details: Human immunodeficiency virus 1, BaL, CEMx174 5.25M7, 72 h
In short: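 Compound at graded concentrations, in triplicate, preincubated with an equal volume of HIV-1 Bal (MOI 0.01) at 37 °C for 30 min. CEMx174 5.25M7 cells (5 × 10⁵/mL; CD4+, CXCR4+, CCR5+) were then added. After overnight culture the medium was replaced. On day 3 the cells were lysed and luciferase activity read. IC50 from percent inhibition by CalcuSyn.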

[3] = target: Human immunodeficiency virus type 1 reverse transcriptase (Human immunodeficiency virus 1, UniProt Q72547); assay: Inhibition of HIV1 reverse transcriptase after 1 hr by ELISA
Protease = Protease (Human immunodeficiency virus 1, UniProt Q9YQ12); assay: Inhibition of HIV1 recombinant protease
Chain of Protease (Q9YQ12 whole entry): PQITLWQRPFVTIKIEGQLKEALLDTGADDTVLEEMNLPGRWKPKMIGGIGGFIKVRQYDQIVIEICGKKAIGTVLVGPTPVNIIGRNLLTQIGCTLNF
In short: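 Recombinant HIV-1 protease, purified, in 0.1 mol/L sodium acetate pH 5.0 with 0.9 mol/L NaCl, 1 mmol/L DTT, 1 mmol/L EDTA and a fluorescent peptide substrate. Graded compound concentrations were preincubated in this buffer for 20 min at 37 °C, then enzyme was added to start the reaction. Percent inhibition and IC50 were calculated.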

[4] = target: Human immunodeficiency virus type 1 integrase (Human immunodeficiency virus 1, UniProt Q7ZJM1); assay: Inhibition of HIV1 integrase after 1 hr
Chain of Human immunodeficiency virus type 1 integrase (Q7ZJM1 whole entry): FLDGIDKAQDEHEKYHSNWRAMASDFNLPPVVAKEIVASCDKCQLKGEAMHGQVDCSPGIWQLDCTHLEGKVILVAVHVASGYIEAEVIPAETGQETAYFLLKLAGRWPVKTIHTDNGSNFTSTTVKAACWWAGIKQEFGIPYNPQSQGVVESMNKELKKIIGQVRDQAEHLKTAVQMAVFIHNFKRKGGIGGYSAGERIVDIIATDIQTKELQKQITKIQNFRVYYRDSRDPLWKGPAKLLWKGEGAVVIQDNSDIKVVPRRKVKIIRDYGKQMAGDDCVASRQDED
In short: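 Integrase (F185K/C280S IN1-288, expressed in E. coli) assayed in wells coated with a donor DNA duplex substrate. Final read-out by alkaline phosphatase at 405 nm, after PBS-Tween washes and 1% BSA at 37 °C for 40 min. ABPS included as control. IC50 by CalcuSyn.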

[5] = Selectivity index, CC50 for human CEMx174 5.25M7 cells to IC50 for R5 tropic HIV1 BaL; assay type: functional
In short: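 Ratio of CC50 (XTT, CEMx174 5.25M7 cells, 4 days) to IC50 (HIV-1 Bal luciferase infection assay, day 3) in the same cell line.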

| Structure (SMILES) | CC50 at 96 h [1] | IC50 ([2]; read-out: IC50) | IC50 [3] | IC50 (Protease) | IC50 [4] | IC50 ([2]; read-out: pIC50 (converted)) | Selectivity Index [5] |
| --- | --- | --- | --- | --- | --- | --- | --- |
| O=C(NN1C(=O)[C@@H]2C3C=CC(C4CC43)[C@@H]2C1=O)c1ccc(CN2CCN(c3ccncc3)C2=O)cc1 (stereo partly drawn) | > 165 µM | > 165 µM | – | – | – | – | – |
| O=C(NN1C(=O)[C@@H]2C3C=CC(C4CC43)[C@@H]2C1=O)c1ccc(Cn2cnc3ccccc32)cc1 (stereo partly drawn) | 120 µM | 0.41 µM | > 457 µM | > 114 µM | > 228 µM | 0.41 µM | 291.68 |
| Cc1nc2ccccc2n1Cc1ccc(C(=O)NN2C(=O)[C@@H]3C4C=CC(C5CC54)[C@@H]3C2=O)cc1 (stereo partly drawn) | 1.02 µM | 1.68 µM | – | – | – | 1.68 µM | 0.61 |
| O=C(NN1C(=O)[C@@H]2C3C=CC(C4CC43)[C@@H]2C1=O)c1ccc(COc2ccc(F)cc2)cc1 (stereo partly drawn) | 29.7 µM | 31.4 µM | – | – | – | 31.5 µM | 0.94 |
| Cc1ccc(C)n1-c1ccc(C(=O)NN2C(=O)C3C4C=CC(C5CC45)C3C2=O)cc1 (stereo not drawn) | 3.54 µM | 7.8 µM | – | – | – | 7.8 µM | 0.45 |
| Cc1nnc(C(C)C)n1-c1ccc(C(=O)NN2C(=O)C3C4C=CC(C5CC45)C3C2=O)cc1 (stereo not drawn) | > 185 µM | > 185 µM | – | – | – | – | – |
| Cc1cccc(C)c1C(=O)N1CCC(C(=O)NN2C(=O)C3C4C=CC(C5CC45)C3C2=O)CC1 (stereo not drawn) | > 118 µM | > 118 µM | – | – | – | – | – |
| O=C(N[C@H](C(=O)NN1C(=O)C2C3C=CC(C4CC34)C2C1=O)c1ccccc1)c1ccccc1 (stereo partly drawn) | > 181 µM | 155 µM | – | – | – | 155 µM | >1.17 |
| O=C(N[C@@H](Cc1ccccc1)C(=O)NN1C(=O)C2C3C=CC(C4CC34)C2C1=O)c1ccccc1 (stereo partly drawn) | – | 89.4 µM | – | – | – | 89.3 µM | – |
| CN(CCCN1C(=O)C2C3C=CC(C4CC34)C2C1=O)Cc1ccccc1 (stereo not drawn) | 84 µM | 30.4 µM | – | – | – | 30.4 µM | 2.76 |
| O=C(Nc1ccccc1)c1ccc(CN2C(=O)C3C4C=CC(C5CC45)C3C2=O)cc1 (stereo not drawn) | 44 µM | 5.7 µM | – | – | – | 5.7 µM | 7.72 |
| O=C1C2C3C=CC(C4CC34)C2C(=O)N1CCC(=O)n1cnc2ccccc21 (stereo not drawn) | > 221 µM | > 221 µM | – | – | – | – | – |
| CN1CCN(Cc2ccc(C(=O)NN3C(=O)[C@@H]4C5C=CC(C6CC65)[C@@H]4C3=O)cc2)CC1 (stereo partly drawn) | – | 82.8 µM | – | – | – | 82.8 µM | – |
| O=C(NN1C(=O)[C@@H]2C3C=CC(C4CC43)[C@@H]2C1=O)c1ccc(CNc2cccc(Cl)c2)cc1 (stereo partly drawn) | 27.8 µM | 13.3 µM | – | – | – | 13.2 µM | 2.01 |
| CC(C)CN(Cc1ccc(C(=O)NN2C(=O)[C@@H]3C4C=CC(C5CC54)[C@@H]3C2=O)cc1)c1ccccc1 (stereo partly drawn) | 32.7 µM | 13.2 µM | – | – | – | 13.2 µM | 2.48 |
| CCN(Cc1ccc(C(=O)NN2C(=O)[C@@H]3C4C=CC(C5CC54)[C@@H]3C2=O)cc1)c1ccccc1 (stereo partly drawn) | 57 µM | 57.2 µM | – | – | – | 57.1 µM | 1 |
| O=C(NN1C(=O)[C@@H]2C3C=CC(C4CC43)[C@@H]2C1=O)c1ccc(CN(Cc2ccccc2)c2ccccc2)cc1 (stereo partly drawn) | 25.5 µM | 17.1 µM | – | – | – | 17.1 µM | 1.51 |
| Cc1ccc(-c2ccc3c(c2)C=C(C(=O)Nc2ccc(C[N+](C)(C)C4CCOCC4)cc2)CCC3)cc1.[Cl-] | 7.88 µM | 0.05 µM | – | – | – | – | 157.6 |
| O=C(NN1C(=O)[C@@H]2[C@@H]3C=C[C@@H]([C@H]4C[C@@H]34)[C@@H]2C1=O)c1ccc(C(F)(F)F)cc1 [TECOVIRIMAT] | – | > 200 µM | – | – | – | – | – |
